Test results as given in PubChem BioAssay.
Inconclusive results are not listed.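 The calls were made as follows, unless noted: active = viability increase at or above a cutoff of the median across tested compounds plus 3 SD (cut at about 8.5% in these data, passing the limit was not always enough); inconclusive = some gains above the cutoff, reason not given; inactive = the rest.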

Columns and labels:
[1] = OD615 S. cerevisiae growth inhibition, permissive medium, pilot counter-assay, permissive growth control for S. cerevisiae lifespan shortening project (AID 705;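 active = growth inhibition above 25% in both replicates, a cutoff set 3 SD above the mean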); conditions: OD615, 24 h, at 10 µM, hits give high values
Outline: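 System: Engineered DeaD yeast | Buffer or medium: SC raffinose/galactose permissive medium | Incubation: Cells pre-grown 4 h, then 24 h compound exposure, 30 °C humidified | Measured by: Absorbance (optical density) at 615 nm | Read-out: Reduction in yeast growth (OD615)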

[2] = Restrictive medium S. cerevisiae growth inhibition, OD615, pilot screen of yeast lifespan reduction project, restrictive growth control (AID 706;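 active = growth inhibition above a set limit, 3 SD over mean compound inhibition, in both replicates, cut at about 43% in these data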;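 also: modified DeaD lifespan yeast strain shifted to restrictive glucose medium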); conditions: OD615, 48 h, at 10 µM, hits give high values
Outline: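 Material: modified S. cerevisiae; Medium: glucose-based CSMM-D restrictive medium; Compound dosing: one concentration, 10 µM final, 0.25% DMSO; Incubation: 48 h compound exposure at 30 °C; Measured by: OD615.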

[3] = viability gain of MRP-1-high H69AR cells under doxorubicin, pilot screen, MRP-1 activator project, CellTiter-Glo, duplicate (AID 807); conditions: H69AR viability with doxorubicin, CellTiter-Glo luminescence; at 10 µM; hits give high values;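 also: compound pretreatment 18-22 h then 72 h combined with doxorubicin; 0% = doxorubicin alone and 100% = vehicle without doxorubicin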
[4] = growth suppression of beta-catenin knockout HCT116, pilot screen, human colon tumor cells (AID 823;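 active = cell viability at or below a set limit in both duplicate runs, the limit being the all-compound median minus 4 SD, cut at about 23% in these data, passing the limit was not always enough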;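 also: 0% = wells killed by 20 µM Hyamine and 100% = untreated DMSO cell wells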); conditions: CellTiter-Glo, 60 h, at 10 µM, hits give low values
[5] = growth suppression of PTEN-deleted HCT116, pilot screen, cell-based, HCT116 clonal line, CellTiter-Glo (AID 824;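 active = viability at or below 27.92% in each of two runs, the all-compound median minus 4 SD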;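 also: 0% = 20 µM Hyamine control and 100% = vehicle cell control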); conditions: 60 h, at 10 µM, hits give low values
[6] = inhibitors of the yeast RAM network, pilot screen, dse1pr::URA3 reporter, 5-FOA selection (AID 869;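 active = inhibition over a set limit, the all-compound mean plus 3 SD, in both replicate runs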;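 also: 0% = DMSO wells with no growth and 100% = 10 µM 1-NA-PP1 with full growth; RAM network block rescues cells from 5-FOA so hits raise OD615 growth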); conditions: S. cerevisiae dse1pr::URA3 5-FOA growth, OD615, 2 d; at 10 µM; hits give high values; strain carries analog-sensitive mutant Cbk1 kinase
[7] = RAM signaling pathway blockade in yeast – S. cerevisiae, Pdr1DBD-CYC8 efflux-inhibited sensitized strain, primary screen (AID 1298;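 active = RAM network inhibition above 8.4% in each of two replicates, 3 SD over the compound average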;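 also: 0% = DMSO untreated cells without growth and 100% = 10 µM 1-NA-PP1 full growth; higher means more yeast growth rescued from 5-FOA killing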); conditions: S. cerevisiae cbk1-as DSE1-URA3 strain, 5-FOA growth OD615, 2 d; at 50 µM; hits give high values

CCc1nnc(NC(=O)CCN2C(=O)CCC2=O)s1
inactive: growth inhibition [1] 4.12% | growth inhibition [2] 5.96% | viability increase [3] 0.69% | viability [4] 97.3% | viability [5] 93.6% | inhibition [6] 0.52% | RAM network inhibition [7] 3.17%

Cc1cc2cc(CNC(=O)Cc3cccs3)ccc2n1C
inactive: growth inhibition [1] -14.6% | growth inhibition [2] 3.17% | viability increase [3] -4.96% | viability [4] 74.9% | viability [5] 69% | inhibition [6] 3.38% | RAM network inhibition [7] 8.91%

O=C(NC(Nc1ncccn1)C(=O)c1ccccc1)c1ccccc1 (configuration not stated)
inactive: growth inhibition [1] 5.63% | growth inhibition [2] -0.54% | viability increase [3] -0.49% | viability [4] 96.6% | viability [5] 98.5% | inhibition [6] -0.25% | RAM network inhibition [7] 2.01%

O=C(Cn1cnc2c(cnn2-c2ccccc2)c1=O)c1ccc(Cl)cc1
inactive: growth inhibition [1] -3.83% | growth inhibition [2] -12.3% | viability increase [3] 1.75% | viability [4] 94.3% | viability [5] 90.2% | inhibition [6] 0.5% | RAM network inhibition [7] 3.34%

O/N=C1/CCCSc2ccccc21
inactive: growth inhibition [1] -7.19% | growth inhibition [2] -16.8% | viability increase [3] -1.24% | viability [4] 96.6% | viability [5] 97.9% | inhibition [6] 0.95% | RAM network inhibition [7] 2.18%

CCSc1nnc(Cn2c(=O)sc3ccccc32)n1-c1ccccc1C
inactive: growth inhibition [1] -2.14% | growth inhibition [2] -4.08% | viability increase [3] -1.61% | viability [4] 93.9% | viability [5] 89.7% | inhibition [6] 1.61% | RAM network inhibition [7] 8.51%

CC(=Nc1ccc(C)c(C)c1)C1=C(O)CSC1=O
inactive: growth inhibition [1] 1.08% | growth inhibition [2] -8.17% | viability increase [3] -2.54% | viability [4] 98.1% | viability [5] 90.3% | inhibition [6] 1.67% | RAM network inhibition [7] 4.33%

c1ccc(OCc2nnc3sc(C4COc5ccccc5O4)nn23)cc1 (configuration not stated)
inactive: growth inhibition [1] 4.23% | growth inhibition [2] 5.81% | viability increase [3] -1.91% | viability [4] 99.4% | viability [5] 90% | inhibition [6] 2.56% | RAM network inhibition [7] 5.98%

CC(C)CCNC(=O)c1ccc2c(c1)N(Cc1ccccc1)C(=O)CS2=O (configuration not stated)
inactive: growth inhibition [1] -0.755% | growth inhibition [2] 4.24% | viability increase [3] 1.95% | viability [4] 104% | viability [5] 94% | inhibition [6] 0.275% | RAM network inhibition [7] 1.41%

O=C(CCc1ccccc1)Nc1ccc(NC(=O)c2ccco2)cc1
inactive: growth inhibition [1] -5.04% | growth inhibition [2] 0.64% | viability increase [3] -1.63% | viability [4] 103% | viability [5] 93.7% | inhibition [6] 1.44% | RAM network inhibition [7] 2.56%

COc1ccc(CCNC(=O)CN(c2ccccc2OC)S(C)(=O)=O)cc1OC
inactive: growth inhibition [1] -2.94% | growth inhibition [2] 9.29% | viability increase [3] -1.9% | viability [4] 106% | viability [5] 96.8% | inhibition [6] 1.04% | RAM network inhibition [7] 1.38%

CCOc1ccc(N(CC(=O)N2CCc3ccccc32)S(=O)(=O)c2c(C)noc2C)cc1
inactive: growth inhibition [1] -1.81% | growth inhibition [2] 10.1% | viability increase [3] -5.12% | viability [4] 65.7% | viability [5] 59.2% | inhibition [6] 3.63% | RAM network inhibition [7] 2.47%

COc1ccccc1N1CCN(CCCC(=O)c2ccc(F)cc2)CC1
inactive: growth inhibition [1] -11.5% | growth inhibition [2] 1.04% | viability increase [3] -0.78% | viability [4] 80.6% | viability [5] 88.9% | inhibition [6] 2.29% | RAM network inhibition [7] -0.89%

c1ccc2c(c1)[nH]c1nc3nncn3nc12
inactive: growth inhibition [1] -7.18% | growth inhibition [2] -14.9% | viability increase [3] -1.07% | viability [4] 94% | viability [5] 93% | inhibition [6] 1.29% | RAM network inhibition [7] 7.04%

CSC1=N/C(=C\c2ccccc2F)C(=O)S1
inactive: growth inhibition [1] -23.1% | growth inhibition [2] -24.4% | viability increase [3] -2.19% | viability [4] 102% | viability [5] 104% | inhibition [6] 0.435% | RAM network inhibition [7] -0.79%

COc1ccc(OC)c2[nH]c(=O)c(CCNC(=O)C(C)(C)C)cc12
inactive: growth inhibition [1] -5.16% | growth inhibition [2] -4.56% | viability increase [3] 1.19% | viability [4] 105% | viability [5] 102% | inhibition [6] 0.23% | RAM network inhibition [7] 0.89%

CC1Cc2nc(SCC(=O)NCc3ccco3)n(Cc3ccccc3)c(=O)c2S1 (configuration not stated)
inactive: growth inhibition [1] -6.15% | growth inhibition [2] -15.7% | viability increase [3] -6.41% | viability [4] 91.1% | viability [5] 87.3% | inhibition [6] 3.45% | RAM network inhibition [7] 3.84%

COC(=O)C1CCN(C(c2cc(OC)c(OC)c(OC)c2)c2sc3nc(C)nn3c2O)CC1 (configuration not stated)
inactive: growth inhibition [1] -10.8% | growth inhibition [2] -17.2% | viability increase [3] -1.81% | viability [4] 102% | viability [5] 93% | inhibition [6] 2.08% | RAM network inhibition [7] 3.91%

CCOC(=O)C1C(c2cccc(Cl)c2Cl)NC(=O)NC1(O)C(F)(F)F (configuration not stated)
inactive: growth inhibition [1] -5.62% | growth inhibition [2] -7.31% | viability increase [3] -2.19% | viability [4] 94.8% | viability [5] 96.9% | inhibition [6] 1.15% | RAM network inhibition [7] 7.71%

Cc1nc2ccccc2c2oc(C(=O)NCCN3CCN(C)CC3)cc12
inactive: growth inhibition [1] -12.1% | growth inhibition [2] -15.1% | viability increase [3] -1.69% | viability [4] 89.4% | viability [5] 98.8% | inhibition [6] 1.64% | RAM network inhibition [7] 3.28%

Cc1cc(C)cc(N(CC(=O)N2CCn3c2nc2ccccc23)S(=O)(=O)c2c(C)noc2C)c1
inactive: growth inhibition [1] -5.97% | growth inhibition [2] 11.2% | viability increase [3] -4.06% | viability [4] 88.9% | viability [5] 90.9% | inhibition [6] 1.79% | RAM network inhibition [7] 10.1%

NC(=O)CSc1ncc(-c2ccccc2)[nH]1
inactive: growth inhibition [1] -4.49% | growth inhibition [2] -3.75% | viability increase [3] -3.58% | viability [4] 101% | viability [5] 93.7% | inhibition [6] 0.715% | RAM network inhibition [7] 4.43%

CN(C)C1NC(=O)c2cc(-c3ccccc3)sc2N1 (configuration not stated)
inactive: growth inhibition [1] -5.92% | growth inhibition [2] -10.2% | viability increase [3] -0.01% | viability [4] 102% | viability [5] 104% | inhibition [6] 0.135% | RAM network inhibition [7] 2.33%

O=C(c1cc2ccccc2cc1OCC(O)CN1CCCCC1)N1CCCCC1 (configuration not stated)
inactive: growth inhibition [1] 2.48% | growth inhibition [2] 0.51% | viability increase [3] -4.18% | viability [4] 86.6% | viability [5] 83.5% | inhibition [6] 0.285% | RAM network inhibition [7] -0.89%

CCOc1ccc(C2c3c(oc4ccccc4c3=O)C(=O)N2CCCN2CCOCC2)cc1OCC (configuration not stated)
inactive: growth inhibition [1] -14% | growth inhibition [2] -31.3% | viability increase [3] -4.89% | viability [4] 102% | viability [5] 88.6% | inhibition [6] 0.48% | RAM network inhibition [7] 1.21%

CCC(C)NC(=O)c1cnc2n(c1=O)CCS2 (configuration not stated)
inactive: growth inhibition [1] 0.08% | growth inhibition [2] -1.8% | viability increase [3] 1.88% | viability [4] 103% | viability [5] 103% | inhibition [6] 1.18% | RAM network inhibition [7] 1.25%

Cc1ccc(NC(=O)CSc2nnc(-c3ccncc3)n2N)cc1C
inactive: growth inhibition [1] -4.62% | growth inhibition [2] -3.02% | viability increase [3] -2.83% | viability [4] 97.8% | viability [5] 98.3% | inhibition [6] 1.71% | RAM network inhibition [7] 2.23%

CC(C)Oc1ccc(N2CC(C(=O)Nc3ccc4c(c3)OCO4)CC2=O)cc1 (configuration not stated)
inactive: growth inhibition [1] -13.3% | growth inhibition [2] -4.22% | viability increase [3] -0.37% | viability [4] 106% | viability [5] 99.5% | inhibition [6] 2.58% | RAM network inhibition [7] 4.96%

CCCCCn1c(=O)[nH]c2cc(C(=O)O)ccc2c1=O
inactive: growth inhibition [1] -13.9% | growth inhibition [2] -12.1% | viability increase [3] -1.3% | viability [4] 102% | viability [5] 90.7% | inhibition [6] 1.91% | RAM network inhibition [7] 2.2%

CCOc1ccc(-c2cc(NC(=O)Cn3ncc4c3-c3ccccc3OC4)on2)cc1OCC
inactive: growth inhibition [1] -7.96% | growth inhibition [2] -3.25% | viability increase [3] 1.4% | viability [4] 98.8% | viability [5] 91.2% | inhibition [6] 1.22% | RAM network inhibition [7] -0.17%

O=C(Cn1c2c(c(-c3ccccc3)cc1=O)CCCC2)N1CCCCCC1
inactive: growth inhibition [1] -10.5% | growth inhibition [2] -10.3% | viability increase [3] -3.64% | viability [4] 48.8% | viability [5] 49% | inhibition [6] 1.49% | RAM network inhibition [7] -0.37%

COCCNC(=O)C1c2cc(OC)c(OC)cc2C(=O)N(C)C1c1cccnc1 (configuration not stated)
inactive: growth inhibition [1] -5.99% | growth inhibition [2] -8.46% | viability increase [3] 0.41% | viability [4] 91.3% | viability [5] 92% | inhibition [6] -0.34% | RAM network inhibition [7] 5.06%

CCn1nnnc1-c1ccc(OC)c(S(=O)(=O)NCCc2ccccc2)c1
inactive: growth inhibition [1] 2.78% | growth inhibition [2] 2.87% | viability increase [3] 0.85% | viability [4] 93.5% | viability [5] 97.3% | inhibition [6] 0.03% | RAM network inhibition [7] 1.98%

COc1ccc(NC(=O)C(CC(=O)O)Cc2ccccc2)cc1 (configuration not stated)
inactive: growth inhibition [1] -17% | growth inhibition [2] -9.36% | viability increase [3] -0.09% | viability [4] 102% | viability [5] 97.9% | inhibition [6] 1.62% | RAM network inhibition [7] 5.61%

CCCOc1nc2c(c(=O)n(C)c(=O)n2C)n1CCC
inactive: growth inhibition [1] -7.2% | growth inhibition [2] -10.2% | viability increase [3] -2.13% | viability [4] 82.2% | viability [5] 86.6% | inhibition [6] 1.4% | RAM network inhibition [7] -0.88%

CSC1=NCCN1C(=O)c1ccco1
inactive: growth inhibition [1] 1.44% | growth inhibition [2] -4.79% | viability increase [3] 0.04% | viability [4] 103% | viability [5] 98.3% | inhibition [6] 0.865% | RAM network inhibition [7] 3.19%
